Published values collected from several papers.
Target: Dual specificity mitogen-activated protein kinase kinase 2 (MAP2K2, Homo sapiens, UniProt P36507)

With CCCS(=O)(=O)Nc1ccc(F)c(C(=O)c2c[nH]c3ncc(-c4ccc(Cl)cc4)cc23)c1F the inhibition was less than 10% (enzyme activity; inhibitor; 1 µM).
With CC(C)(O)[C@H]1CC[C@H](Nc2ccc3ncc(-c4cccc(C(F)(F)F)c4)n3n2)CC1 the remaining activity was 101% (enzyme activity; inhibitor; 1 µM).
For C[C@H](NC(=O)c1cnc2n1[C@](C)(Cc1ccc(C#N)cc1)C(=O)N2c1cc(Cl)c(F)c(Cl)c1)C(=O)NC1(c2ccccn2)CC1, the remaining binding was 90% (cell-free assay; competition with immobilised ligand; 1 µM).
With CC1(C)NC(=O)c2[nH]c3c(Cl)c(Cl)ccc3c2C1C#N (centres unmarked) the ΔTm was -0.4 °C (thermal stability; DSF; 10 µM).
For COc1cc(Nc2cnc(C#N)c(O[C@H](C)CN(C)C)n2)ncc1-c1cnn(C)c1, the remaining activity was 57% (enzyme activity; inhibitor; radiometric; 10 µM).
With COc1cc2ncnc(Nc3ccc(Oc4ccccc4)c(C)c3C)c2cc1OC the inhibition was -7% (enzyme activity; inhibitor; 1 µM).
CS(=O)(=O)Nc1cccc(-c2csc(NC(=O)CSc3nc4nccnc4c(=O)n3CCc3ccccc3)n2)c1 has an inhibition of -1% (enzyme activity; inhibitor; 10 µM).
The remaining activity of CC(C)(C)c1nc(-c2cccc(NS(=O)(=O)c3c(F)cccc3F)c2F)c(-c2ccnc(N)n2)s1 is reported as 91% (enzyme activity; inhibitor; radiometric; 1 µM).
With Cn1c2c(Cl)c(Cl)ccc2c2cc(N)[nH]c(=O)c21 the ΔTm was -0.1 °C (thermal stability; DSF; 10 µM).
FC(F)(F)Oc1cccc(-c2cnc3ccc(-c4ccncc4)nn23)c1 has an activity vs control of 94% (enzyme activity; inhibitor; radiometric; 5 µM).
The remaining binding of Cn1cc(Cl)c2c(Oc3c(F)cc(Nc4cc(Cl)nc(N)n4)cc3F)ccnc21 is reported as 100% (cell-free assay; competition with immobilised ligand; 0.1 µM).
Cn1c2c(Cl)c(Cl)ccc2c2cn[nH]c(=O)c21 gave a ΔTm of -0.3 °C (thermal stability; DSF; 10 µM).
Nc1cnc(N2CCc3cc(S(=O)(=O)Nc4c(F)cc(Cl)cc4F)cc(N4CCCC4=O)c32)nc1 has a remaining binding of 92% (cell-free assay; competition with immobilised ligand; 1 µM).
COc1cc(-c2cc(-c3ccc(N4CCNCC4)cc3)cnc2C)cc(OC)c1OC has an inhibition of 8% (enzyme activity; inhibitor; 1 µM).
The remaining binding of O=C(NCc1ncc(C(F)(F)F)cc1Cl)c1ccc2c(c1)C1(CCS(=O)(=O)CC1)[C@@H](C1CC1)N2S(=O)(=O)c1ccc(F)cc1 is reported as 78% (cell-free assay; competition with immobilised ligand; 1 µM).
For COc1cc(Cl)c(C(=O)N[C@@H](CN[C@H]2CC[C@@H](N)CC2)Cc2ccc(C#N)cc2)cc1-c1ccc(CN[C@H](C)c2ccc(C)cc2)o1, the remaining activity was 115% (enzyme activity; inhibitor; 1 µM).
N#CC(=C(N)Sc1ccc(N)cc1)c1ccccc1C(F)(F)F gave a remaining signal of 94.5% (cell-free assay; 0.5 µM).
O=C(Nc1cnn(-c2csc(C(=O)NC3COC3)c2)c1)Nc1c(F)cccc1Cl has a remaining activity of 90.6% (enzyme activity; inhibitor; 5 µM).
N#CCCc1ccc2c(c1)-c1[nH]c3ccc([N+](=O)[O-])cc3c1CC(=O)N2 gave a remaining signal of 90.3% (cell-free assay; 0.5 µM).
CS(=O)(=O)N1CCCC(NC(=O)[C@H](CCC2CCCCC2)NC(=O)c2ccc(CNC(=O)c3cnc4ccccn34)cc2)C1 (some centres unmarked) gave a remaining binding of 100% (cell-free assay; competition with immobilised ligand; 0.1 µM).
The remaining activity of Oc1cccc(-c2nc(N3CCOCC3)c3oc4ncccc4c3n2)c1 is reported as 115% (enzyme activity; inhibitor; 10 µM).
With Cn1c2c(c3ccc(Cl)c(Cl)c31)C(C#N)C1(CCCC1)NC2=O (centres unmarked) the ΔTm was -0.4 °C (thermal stability; DSF; 10 µM).
With Nc1c(C(=O)NCc2ccc(C(=O)NCCCC3CCCCC3)cc2)cnn1-c1ccccc1 the remaining binding was 100% (cell-free assay; competition with immobilised ligand; 0.1 µM).
N#CC1c2c([nH]c3c(Cl)c(Cl)ccc23)C(=O)NC12CCCCC2 (racemic) gave a ΔTm of -0.8 °C (thermal stability; DSF; 10 µM).
CCN(CC)CCNC(=O)c1c(C)[nH]c(/C=C2\C(=O)Nc3ccc(F)cc32)c1C has a remaining signal of 25.4% (cell-free assay; 0.5 µM).
The ΔTm of Cn1c2c(c3ccc(Cl)c(Cl)c31)C(C#N)C1(CCNCC1)NC2=O (racemic) is reported as -0.4 °C (thermal stability; DSF; 10 µM).
With CN1CC(Oc2cnc(C#N)cc2-c2ccn3nc(NC(=O)C4CC4)cc3c2)C1 the inhibition was 14% (enzyme activity; inhibitor; 1 µM).
The remaining binding of CN(C)C(=O)Cn1cc(-c2nc([C@@](C)(c3ccc(-c4cnc(N)nc4)cc3)C3CC3)no2)cn1 is reported as 86% (cell-free assay; competition with immobilised ligand; 1 µM).
O=C1Nc2ccc(Cl)cc2C1=Cc1cc(Cl)c(O)c(Cl)c1 has a remaining signal of 82% (cell-free assay; 0.5 µM).
The remaining activity of Cc1ccc(C(=O)Nc2ccc(CN3CCN(C)CC3)c(C(F)(F)F)c2)cc1C#Cc1cnc2cccnn12 is reported as 97% (enzyme activity; inhibitor; 23.5 nM).
N#Cc1ccc(Nc2ccc3[nH]c(=O)[nH]c3c2)c(Cl)c1 gave a remaining binding of 93% (cell-free assay; competition with immobilised ligand; 1 µM).
For Cn1c2c(c3ccccc31)C(C#N)C(C)(C)NC2=O (centres unmarked), the ΔTm was -0.1 °C (thermal stability; DSF; 10 µM).
